Converted amounts (≈) assume the structure as drawn.
Experiments:
[1] = test system: Candida albicans; test: Antifungal activity against Candida albicans after 45 hrs by resazurin microplate assay; format: functional, organism-based
[2] = test system: KB; test: Cytotoxicity against human KB cells after 45 hrs by resazurin microplate assay; format: functional, cell-based
How it was run: (§1)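 Human cancer cell panel in the resazurin microplate assay: KB (oral epidermoid carcinoma), MCF-7 (breast cancer) and NCI-H187 (small-cell lung cancer).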

[3] = test system: Mycobacterium tuberculosis; test: Antituberculosis activity against Mycobacterium tuberculosis H37Ra by green fluorescent protein microplate assay; format: functional
[4] = test system: Vero; test: Cytotoxicity against african green monkey Vero cells by green fluorescent protein microplate assay; format: cell-based; conditions: Chlorocebus sabaeus
How it was run: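 Vero cells (African green monkey kidney […]) tested in the green fluorescent protein microplate assay (GFPMA), the same format the paper used for Mycobacterium tuberculosis H37Ra.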

[5] = test system: MCF7; test: Cytotoxicity against human MCF7 cells after 45 hrs by resazurin microplate assay; format: functional, cell-based; conditions: MCF7, 45 h; how it was run: as §1
[6] = test system: Plasmodium falciparum; test: Antimalarial activity against Plasmodium falciparum K1 after 18 hrs by [G-3H]hypoxanthine uptake assay; format: functional, organism-based; conditions: K1, 18 h
How it was run: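 Plasmodium falciparum K1, a multidrug-resistant strain, tested by the microculture radioisotope technique.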

[7] = test system: NCI-H187; test: Cytotoxicity against human NCI-H187 cells after 45 hrs by resazurin microplate assay; format: functional, cell-based; conditions: NCI-H187, 45 h; how it was run: as §1

Row | Compound | IC50 [1] [µM] | IC50 [2] [µM] | MIC [3] [µM] | IC50 [4] [µM] | IC50 [5] [µM] | IC50 [6] [µM] | IC50 [7] [µM]
1 | C[C@H]1CC[C@@H]2O[C@@]23C[C@H]2OC(=O)C(CO)=C2C[C@]13C | > 189 | > 189 | > 189 | > 189 | > 189 | > 38 | > 189
2 | C=C1C(=O)O[C@@H]2C[C@]34O[C@H]3CC[C@H](C)[C@@]4(C)C[C@]12O | 7.8 | 10 | 47 (≈ 12.4 µg/mL) | 9.4 | 10 | 13 | 5.8
3 | C=C1C(=O)O[C@@H]2C[C@]3(O)[C@H](O)CC[C@H](C)[C@@]3(C)C[C@]12O | > 177 | 5 | > 177 | 8.5 | 15 | > 35 | 7.2
4 | C=C1C(=O)O[C@@H]2C[C@]3(O)[C@H](OC)CC[C@H](C)[C@@]3(C)C[C@]12O | > 169 | 21 | 42 (≈ 12.4 µg/mL) | 3.9 | 15 | 8.1 | 3.8
5 | CC1=C2C[C@]3(C)[C@@H](C)CC[C@@H](O)[C@@]3(O)C[C@H]2OC1=O [MAIRETOLIDE F] | > 188 | > 188 | > 188 | > 188 | > 188 | > 38 | > 188
